Screening data (PubChem)
Compounds with a hit are over-represented: about 5.7% of the library has one in this group of screens.
Beta apoptosis: beta cell apoptosis inhibition. INS-1E cytokine-induced death, ATP luminescence, 48 h; percent of positive-control rescue, neutral wells zero. protection from apoptosis, % (no concentration beside the values). 300,000 compounds, 0.8% hits. AID 435005;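 active = Every replicate reaches about 75%, or at least half do and their mean reaches it too, limit read from the data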;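 also: 0% = cytokine-treated negative control wells and 100% = positive control rescue; higher means more ATP so stronger rescue from cytokine killing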
Mdm2-MdmX inh: inhibitors of human Mdm2/MdmX interaction; 330,000 compounds, 3% hits; inhibition, % at 8 µM; O15151+Q00987; SaOS-2 split-luciferase Mdm2/MdmX complementation, luminescence;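 active = inhibition of at least 50% at 8 µM in the primary screen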
Target sequence (O15151 whole entry, looked up): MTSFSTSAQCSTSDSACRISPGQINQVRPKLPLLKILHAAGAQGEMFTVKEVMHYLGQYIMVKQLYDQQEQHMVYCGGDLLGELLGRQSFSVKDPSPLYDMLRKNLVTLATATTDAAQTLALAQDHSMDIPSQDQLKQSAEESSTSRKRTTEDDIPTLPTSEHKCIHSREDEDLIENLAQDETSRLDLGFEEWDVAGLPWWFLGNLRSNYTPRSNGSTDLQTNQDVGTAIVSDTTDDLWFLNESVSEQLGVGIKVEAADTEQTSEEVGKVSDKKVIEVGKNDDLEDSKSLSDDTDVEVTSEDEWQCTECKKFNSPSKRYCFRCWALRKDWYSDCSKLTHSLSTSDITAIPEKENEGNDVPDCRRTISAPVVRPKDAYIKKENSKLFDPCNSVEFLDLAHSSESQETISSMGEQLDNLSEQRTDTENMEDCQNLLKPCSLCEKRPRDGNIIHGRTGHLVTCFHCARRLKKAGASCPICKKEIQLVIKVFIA
Target sequence (Q00987 whole entry, looked up): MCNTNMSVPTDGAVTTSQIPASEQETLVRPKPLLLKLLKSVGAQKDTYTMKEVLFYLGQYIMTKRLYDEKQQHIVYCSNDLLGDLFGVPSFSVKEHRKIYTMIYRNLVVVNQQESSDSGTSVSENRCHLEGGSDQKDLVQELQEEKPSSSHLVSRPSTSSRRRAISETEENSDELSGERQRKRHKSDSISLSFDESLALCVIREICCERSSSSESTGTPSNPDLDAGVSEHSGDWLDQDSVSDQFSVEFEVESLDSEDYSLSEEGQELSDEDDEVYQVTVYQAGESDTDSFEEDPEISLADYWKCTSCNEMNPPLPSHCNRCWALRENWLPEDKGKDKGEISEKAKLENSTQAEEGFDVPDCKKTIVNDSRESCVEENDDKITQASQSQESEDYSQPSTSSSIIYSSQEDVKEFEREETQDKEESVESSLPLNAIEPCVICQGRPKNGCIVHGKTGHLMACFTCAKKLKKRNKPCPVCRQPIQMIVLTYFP
SKKanGAS inh: blocks kanamycin growth of S. pyogenes SKKanGAS strain; BacTiter-Glo, 6 h; inhibition, % at 7.5 µM; 300,000 compounds, 1.3% hits;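 active = mean replicate score, as percent of positive control median, at least 50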;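 also: strain carries kanamycin resistance gene driven by streptokinase promoter and grows in 40 µg/ml kanamycin; loss of luminescence reflects streptokinase promoter inhibition or plain growth inhibition; 0% = median of DMSO wells and 100% = positive control at its reference dose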
T cruzi repl: T. cruzi replication inhibition; inhibition, % (test concentration not listed); 300,000 compounds, 1.4% hits; T. cruzi beta-gal in NIH3T3, luminescence, 90 h;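 active = mean inhibition across valid replicates above about 55%, limit read from the data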;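 also: signal also drops with host cell toxicity which is not excluded here; 0% = plate median of DMSO wells and 100% = zero luminescence signal; higher percent means less beta-gal luminescence so fewer parasites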
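Test system: β-gal T. cruzi (Tulahuen C4) inside NIH/3T3 cells / Quantity: 5,000 cells/well / Measured by: luminescence from GalScreen with 0.05% NP40, read after 60 min / Medium: DMEM plus 2% FBS / Measure: parasite load inhibition, % / Reagent: Tulahuen C4 trypomastigotes, 5000/well / Schedule: co-culture of at least 90 h after 3 h attachment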
CSC inhib: cancer stem cell inhibition. cancer stem cell-like cells viability, luminescence. AID 2717. 300,000 compounds, 1.1% hits. inhibition, % at 7.5 µM; in the data active = inhibition above about 75%; tested in HMLE shEcad cells
Calb FLC: affects C. albicans growth with fluconazole; C. albicans CaCi-2 (fluconazole-resistant clinical isolate) + fluconazole, Alamar Blue growth, 48 h; 300,000 compounds, 0.57% hits; growth inhibition, % (test concentration not listed);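 active = growth inhibition above about 58% in most replicates, limit read from the data, passing the limit was not always enough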;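 also: all wells also contain fluconazole at 8 µg/ml as a sub-toxic cotreatment; 0% = median of DMSO wells and 100% = median of geldanamycin control wells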
* = called active by the depositor; ? = inconclusive; / = no result given.

SMILES | Beta apoptosis | Mdm2-MdmX inh | SKKanGAS inh | T cruzi repl | CSC inhib | Calb FLC
COc1ccc(/C(C)=N/NC(=O)c2cc(-c3cccnc3)nc3ccccc23)cc1 | -0.6 | 24.3 | 6.3 | -19.0 | -3.7 | -21.7
COc1ccccc1CCNC(=O)c1cc(-c2ccncc2)nc2ccc(Br)cc12 | / | / | 8.6 | 89.0* | / | -5.2
CCN(CC)c1ccc(C=Nc2ccccc2)c(O)c1 | -8.5 | 4.3 | 1.8 | -3.9 | / | 5.8
COc1cccc(/C=N/Nc2snc(SC)c2C#N)c1O | 100.7* | 43.7 | 27.1 | -17.1 | 56.4 | 1.7
C#CCOCCOCCOCCNc1nc(N2CCN(C(=O)CCCCCCCCCCNC(=O)[C@H]([C@@H](C)CC)n3cc(CCCCN=C(N)N)nn3)CC2)nc(N2CCN(C(=O)CCCCCCCCCCNC(=O)[C@H](CCCCN)n3cc(C)nn3)CC2)n1 | 98.0* | 18.3 | / | / | 22.1 | /
Cc1ccc2c(c1)cc1c(=O)n(CC(=O)NCc3ccccn3)nc(C)n12 | -1.7 | -4.5 | -2.9 | -7.8 | -5.2 | 18.8
COc1cccc(CN(C(=O)c2cc3ccccc3oc2=O)C2CC2)c1 | -1.4 | -9.5 | -13.7 | -4.3 | -7.1 | 89.9*
CC(C)(C)c1ccc(S(=O)(=O)N2CCC(c3nc4ccc(Cl)cc4[nH]3)CC2)cc1 | / | 13.7 | ? | 55.4* | 18.9 | -23.4
Cc1ccsc1/C=N/NS(=O)(=O)c1ccc([N+](=O)[O-])cc1 | -3.3 | 16.4 | 0.9 | -1.4 | -6.8 | 101.2*
Cc1cc(NC(=O)c2ccccc2F)n(-c2nc3ccccc3[nH]2)n1 | 27.8 | 30.6 | ? | ? | 18.6 | 3.4
Cc1ccc2c(CN(C)Cc3ccc(Cl)cc3Cl)cc(=O)oc2c1 | 1.3 | -0.7 | 52.7* | 49.3 | -3.0 | -6.4
CN(C)CCCN(C(=O)c1ccco1)c1nc2cc3c(cc2s1)OCO3 | / | -21.4 | 28.9 | 56.7* | -1.2 | -12.1
CCOC(=O)c1c(-c2ccccc2Cl)cn2ccccc12 | -9.3 | 7.7 | 13.1 | 3.9 | 11.5 | 90.7*
Cc1ccsc1/C=N/NC(=O)c1ccc([N+](=O)[O-])cc1 | 23.7 | -8.2 | -4.6 | -10.2 | -3.8 | -16.2
Cc1csc2c(N3CCN(C(=O)c4ccc(C(C)(C)C)cc4)CC3)ncnc12 | 115.9* | 2.6 | 9.8 | -13.1 | 3.6 | 19.8
S=c1nc2c(n[nH]1)c1ccccc1n2CCc1ccccc1 | 18.4 | 23.2 | 4.4 | 66.2* | 2.1 | 1.0
CC(C)N=C(N)N=C(N)Nc1ccc(Cl)cc1 | / | 26.8 | / | / | / | /
O=C(N/N=C/c1cc(Br)c(O)c(Br)c1O)c1ccc2c(c1)OCCO2 | 91.1* | 28.9 | 17.5 | -0.2 | 50.2 | -23.7
COc1ccc(-c2oc3ccc(-c4ccc(OC)nc4)cc3c2-c2ccc(OC)cc2)cc1 | 9.9 | 16.2 | 4.8 | 28.8 | 25.2 | 5.4
COC(=O)c1ccc(-c2noc(CN(Cc3ccncc3)CC3CCCO3)n2)cc1 (configuration not stated) | -4.6 | 9.9 | 11.3 | 57.1* | -3.1 | -7.3
O=S(=O)(Nc1cccc(-n2cnnn2)c1)c1ccccc1F | -3.5 | 17.0 | 1.2 | -1.8 | -2.3 | 25.0
COc1cc(/C=C/C(=O)OCC(=O)c2c(N)n(C)c(=O)n(C)c2=O)ccc1OCC#N | -7.3 | -12.5 | 56.0* | -4.5 | -1.3 | 3.2
CC(=O)Nc1ccc(N(C(=O)Cc2c[nH]c3ccccc23)C(C(=O)NC2CCCCC2)c2ccco2)cc1 (configuration not stated) | -0.9 | -0.3 | -8.8 | -3.9 | -10.8 | 37.7
COc1ccc(-c2cnnn2-c2ccc(NC(=O)c3ccc(S(=O)(=O)N4CCCCC4)cc3)cc2)cc1 | 16.1 | 24.8 | 8.1 | 1.3 | 0.9 | -20.5
COc1ccc(/C=C2\CCCCC2=O)cc1 | -4.1 | -4.0 | -1.2 | -7.6 | -9.0 | 0.8
SMILES | Beta apoptosis | Mdm2-MdmX inh | SKKanGAS inh | T cruzi repl | CSC inhib | Calb FLC
COCc1cc(CN2CCCC(CNC(=O)c3ccc(F)cc3)C2)ccc1OC (configuration not stated) | -6.2 | -23.1 | -18.2 | 80.8* | -5.6 | 1.5
N#Cc1c(Nc2cccc(F)c2)sc2c(O)cc(=O)[nH]c12 | -5.6 | 23.6 | 112.5* | -0.1 | 0.9 | -6.4
COc1ccc(NC2=C3CC(C)CC=C3N(c3ccc(OC)cc3)C2=O)cc1 (configuration not stated) | -3.1 | -14.7 | 6.6 | -14.1 | 9.0 | -48.2
COc1cc(OC)cc(-c2sc3ccc(OC)cc3c2-c2ccc(O)cc2)c1 | 1.9 | 20.2 | / | / | 136.1* | /
CCOc1ccc(-c2[nH]ncc2Oc2cccc(OC)c2)c(O)c1 | -1.1 | 36.1 | 26.5 | -14.6 | 30.3 | -5.9
CCN(CC)CCNC(=O)c1ccc(NC(=O)/C=C/c2cc(OC)c(OC)c(OC)c2)cc1 | 4.8 | 31.8 | 4.0 | -6.3 | / | 66.1*
O=C(CNC(=O)CNC(=O)c1ccc(Cl)cc1Cl)NCc1cccc(Cl)c1 | -2.9 | 13.2 | -3.3 | -6.3 | -6.3 | -4.8
Oc1ccc2ccccc2c1-c1sc(Nc2ccccc2)n[n+]1-c1ccc(F)cc1 | -7.3 | -27.4 | 9.4 | 12.1 | 5.6 | 5.8
COc1ccc(C(=O)Cn2nc(CNc3ccc(Br)cc3)[n+]3c2CCCCC3)cc1 | 10.7 | 26.0 | 6.7 | 59.1* | 12.7 | 0.5
COc1ccc(/C=C/C(=O)Nc2cc(C)nn2-c2nc3ccccc3[nH]2)cc1 | 66.7 | 41.3 | 15.8 | 54.8* | 13.7 | 1.7
O=C(Nc1nc(-c2ccco2)c(-c2ccco2)s1)c1c(F)cccc1Cl | 0.0 | 28.9 | / | / | -14.9 | /
Cn1c(=O)c2c(ncn2CC(=O)Nc2nccs2)n(C)c1=O | -1.7 | 23.8 | -4.2 | -6.4 | -16.5 | 0.9
CN(C)CCN(C(=O)c1ccc(S(=O)(=O)N(C)c2ccccc2)cc1)c1nc2cc3c(cc2s1)OCCO3 | -11.6 | -11.4 | 9.5 | ? | -10.1 | 22.8
O=C(Cn1c(=O)c2cccn2c2cccnc21)N1CCN(c2ccccc2F)CC1 | 5.2 | 7.9 | 0.7 | 9.8 | 1.7 | -2.7
